A selection: hits, their analogues and other compounds. The true share with any hit is near 7.1%.
HUVEC prolif 384: blocks proliferation of human endothelial cells. HUVEC proliferation, CellTiter-Glo luminescence, 72 h; active compounds read low. viability, % at 10 µM (by protocol). 1.1% of 86,000 active;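 active = viability at or below 30%; inactive = viability above 30%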;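 also: 100% = median luminescence of DMSO-only cell control wells on each plate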
PTEN del growth: growth suppressors of cells with PTEN tumor suppressor deletion | viability, % at 10 µM | 1.2% of 140,000 active | HCT116 PTEN-null viability, CellTiter-Glo, 60 h; active compounds read low | AID 827;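 active = viability at or below a set limit, 4 SD under the median of all tested compounds, cut at about 3.7% in these data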;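 also: PTEN knockout HCT116 line with beta catenin targeted HCT116 as companion control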
Lung fibro prol: blocks proliferation of human lung fibroblasts | 1.1% of 85,000 active | AID 719 | LL 47 human lung fibroblast viability, ATP luminescence; active compounds read low | viability, % at 10 µM;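 active = viability at or below 50% in the single dose screen; inactive = viability above 50%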;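 also: compound exposure lasted 72 h before the ATP readout; 100% = median luminescence of untreated cell-only wells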
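Test system: LL 47 human lung fibroblasts / Quantity: 1,150 cells in each well / Medium: IMEM growth medium with 15% fetal bovine serum / Incubation: 72 h compound exposure at 37 °C after overnight plating / Detection: CellTiter-Glo luminescence measuring cellular ATP / Read-out: % viability versus median cells-only luminescence / Benchmarks: cell-only wells, no compound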
HCT116 bCat-KO: beta-catenin-lacking colon tumor cell growth suppression; HCT116 beta-catenin knockout viability, CellTiter-Glo, 60 h; active compounds read low; viability, % at 10 µM; 1.5% of 140,000 active; AID 818;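 active = viability at or under a set limit, the compound median less 4 SD, cut at about 6% in these data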;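 also: 0% = Hyamine 1622 control at 20 µM and 100% = untreated cell control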
Cav3 T inh: blocks human Cav3.2 T-type calcium channel. 4% of 100,000 active. Cav3.2-expressing cells, Fluo-4 calcium fluorescence FDSS; active compounds read low. O95180. B-score at 10 µM;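 active = single-dose well whose peak fluorescence ratio is a statistical outlier from its plate by either plate-standardised score or position-corrected B-score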
H69AR inhibit: blocks growth of human H69AR lung tumor cells. AID 598. viability, % at 10 µM. 6% of 85,000 active. H69AR lung tumor viability, ATP luminescence, 72 h; active compounds read low;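 active = viability at or below 40%; inactive = viability above 40%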;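 also: multidrug resistant small cell line overexpressing MRP-1 efflux transporter; 100% = mean luminescence of untreated control wells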
* hit, by the source's call; / = no result shown.

SMILES	HUVEC prolif 384	PTEN del growth	Lung fibro prol	HCT116 bCat-KO	Cav3 T inh	H69AR inhibit
Nc1c(S(=O)(=O)c2ccccc2)c2nc3ccccc3nc2n1/N=C/c1ccco1	71.4	59.6	84.7	65.5	-2.35	86.9
CCCCn1nnc(NC(=S)NC(=O)c2ccc(-c3cccc(Cl)c3Cl)o2)n1	/	85.3	/	93.4	/	/
CC1(OC(=O)c2ccc(Cl)nc2)C(=O)C=C2C=C(c3ccc(C#N)cc3)OC=C2C1=O (stereo not drawn)	/	/	/	/	0.0383	/
CCC(NC(=O)Nc1nnc(C(F)(F)F)s1)(C(F)(F)F)C(F)(F)F	22.8*	2.5*	28.6*	2.1*	-7.81*	6.0*
O=C(NCC1CCCC(CNC(=O)N2CCc3ccccc32)C1)N1CCc2ccccc21 (stereo not drawn)	/	26.6	/	35.5	-4.99*	/
CCOC(=O)c1c(NC(=O)c2cc(C(C)C)on2)sc(C(C)=O)c1C	58.7	40.0	99.0	18.2	-0.829	66.1
COc1ccccc1NC(=S)NNC(=O)c1ccccc1Br	/	90.4	/	91.9	/	/
CC(C)CC(NC(=O)C(Cc1ccc(OCc2ccccc2)cc1)NC(=O)OC(C)(C)C)C(N)=O (stereo not drawn)	/	90.7	/	96.3	-4.79*	/
O=C(CSc1nc2ccccc2o1)Nc1ccccc1N1CCCCCC1	104.2	72.6	97.4	73.9	-6.58*	65.5
Oc1c(Cl)cc(Cl)cc1C=Nc1ccc2c(c1)OCCO2	51.1	110.3	94.5	98.3	-8.99*	86.6
O=C(Cc1cccs1)Nc1cc(SCCO)cc([N+](=O)[O-])c1	/	87.0	/	96.3	/	/
Cc1ccc2nc(N3C(=O)C(O)=C(C(=O)c4ccco4)C3c3cccs3)sc2c1 (stereo not drawn)	/	101.6	/	102.7	-3.05*	/
CCN(CC)CCCNc1nc(-c2ccccc2)nc2ccccc12	79.5	66.7	90.2	61.4	0.398	76.6
N#CC1=C(N)NC(SCC(=O)Nc2ccccc2)=C(C#N)C12CCCC2	/	90.6	/	100.4	-3.36	/
CCOC(=O)C1=C(C)N=c2s/c(=C3/C(=O)Nc4ccccc43)c(=O)n2C1c1ccc(C)cc1 (stereo not drawn)	3.2*	91.2	87.6	105.5	-0.307	1.8*
COc1ccc(OCc2nc(N)nc(Nc3ccccc3OC)n2)cc1	94.9	86.3	76.9	76.1	-0.0166	2.2*
CC1=C(C)/C(=N\OS(=O)(=O)c2ccc(C)cc2)C=CC1=O	/	1.7*	/	1.8*	/	/
O=C(CSc1ncn[nH]1)N1N=C2/C(=C/c3ccco3)CCCC2C1c1ccco1 (stereo not drawn)	107.5	83.3	94.2	77.8	-4.12*	87.1
Cc1cc(-c2ccccc2)c2c(=O)[nH][nH]c2n1	/	99.3	/	93.3	/	/
CC(=O)N1c2ccccc2C2(O)N=C(C)SC12 (stereo not drawn)	/	82.5	/	82.8	/	/
CCSc1ncnc2c1oc1ccccc12	94.4	108.5	98.6	107.3	-0.871	86.7
Nc1nc(-c2ccc(Cl)cc2)c(N=Nc2ccc(S(=O)(=O)N3CCOCC3)cc2)s1	/	3.7*	/	18.9	/	/
Cn1c(O)c(C2=c3ccccc3=NC2=O)sc1=Nc1ccc(Cl)cc1	67.9	49.7	75.7	45.7	0.27	39.8*
O=C(Nc1cccc(-c2cnc3ccccc3n2)c1)c1ccccc1	/	92.9	/	84.6	1.02	/
O=C1CCCC2=C1C(c1ccsc1)CC(=O)N2c1nnc(SCc2ccccc2)s1 (stereo not drawn)	/	91.2	/	82.3	-5.48*	/
SMILES	HUVEC prolif 384	PTEN del growth	Lung fibro prol	HCT116 bCat-KO	Cav3 T inh	H69AR inhibit
Cc1cc(C(=O)Nc2c(C)nn(Cc3c(Cl)cccc3Cl)c2C)no1	98.9	92.0	93.4	87.6	0.0155	109.5
Cc1cc(Cl)ccc1OCCCC(=O)NO	92.1	77.0	81.5	67.2	-0.00521	3.1*
COc1ccccc1N1C(=O)CC(Sc2n[nH]c(-c3cccc(C)c3)n2)C1=O (stereo not drawn)	/	100.3	/	100.2	/	/
O=C(CCC1CCCCC1)NNC(=O)c1cnccn1	/	94.2	/	87.9	/	/
Cc1nn(Cc2ccc(Cl)c(Cl)c2)c(C)c1NC(=O)c1cn(-c2ccccc2)nc1-c1ccccc1	/	85.8	/	80.4	-5.09*	/
COc1ccc2c(c1OC)C(=O)N1c3ccccc3N=C(c3ccc([N+](=O)[O-])cc3)CC21 (stereo not drawn)	/	37.9	/	47.2	/	/
Cc1noc(C)c1S(=O)(=O)N1CCC(C(=O)N2CCN(c3ccccc3Cl)CC2)CC1	98.2	79.4	102.4	65.3	1.62	8.4*
CC1(c2ccccn2)Nc2ccccc2-c2nc3ccccc3n21 (stereo not drawn)	85.5	69.1	97.3	71.1	2.29	102.6
CN(C)c1ccc(CC(=O)c2nc3ccccc3s2)cc1	/	87.0	/	78.9	/	/

Compound activity as filed in PubChem BioAssay.
